{"source": "ChEMBL document CHEMBL4261538", "about": "“Synthesis and molecular docking studies of xanthone attached amino acids as potential antimicrobial and anti-inflammatory agents” (Medchemcomm, 2017)", "assay_type_in_all_cases": "functional", "key": {"[1]": {"system": "Staphylococcus aureus", "experiment": "Antibacterial activity against Staphylococcus aureus at 25 ug/ml incubated for 24 hrs by agar well diffusion method", "summary_of_the_method": "(§1)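 Bacteria grown in nutrient broth at 37 °C for 24 h, then subcultured at room temperature. Compounds dissolved in DMSO at 5 mg mL⁻¹ and 5–20 µL added to 6 mm wells, giving 25, 50, 75, 100 µg per well. Gentamicin was the positive control and DMSO the negative control. Plates held at 37 °C for 24 h, then inhibition zone diameter (mm) measured. Values are means of three determinations.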"}, "[2]": {"system": "Staphylococcus aureus", "experiment": "Antibacterial activity against Staphylococcus aureus at 100 ug/ml incubated for 24 hrs by agar well diffusion method", "summary_of_the_method": "as §1"}, "[3]": {"system": "Staphylococcus aureus", "experiment": "Antibacterial activity against Staphylococcus aureus incubated for 24 hrs by microdilution method"}, "[4]": {"system": "Staphylococcus aureus", "experiment": "Antibacterial activity against Staphylococcus aureus at 75 ug/ml incubated for 24 hrs by agar well diffusion method", "summary_of_the_method": "as §1"}, "[5]": {"system": "Staphylococcus aureus", "experiment": "Antibacterial activity against Staphylococcus aureus at 50 ug/ml incubated for 24 hrs by agar well diffusion method", "summary_of_the_method": "as §1"}, "[6]": {"system": "Klebsiella pneumoniae", "experiment": "Antibacterial activity against Klebsiella pneumoniae at 50 ug/ml incubated for 24 hrs by agar well diffusion method", "summary_of_the_method": "as §1"}, "[7]": {"system": "Escherichia coli", "experiment": "Antibacterial activity against Escherichia coli at 50 ug/ml incubated for 24 hrs by agar well diffusion method", "summary_of_the_method": "as §1"}, "[8]": {"system": "Escherichia coli", "experiment": "Antibacterial activity against Escherichia coli incubated for 24 hrs by microdilution method"}, "[9]": {"system": "Bacillus subtilis", "experiment": "Antibacterial activity against Bacillus subtilis at 100 ug/ml incubated for 24 hrs by agar well diffusion method", "summary_of_the_method": "as §1"}, "[10]": {"system": "Bacillus subtilis", "experiment": "Antibacterial activity against Bacillus subtilis at 75 ug/ml incubated for 24 hrs by agar well diffusion method", "summary_of_the_method": "as §1"}, "[11]": {"system": "Bacillus subtilis", "experiment": "Antibacterial activity against Bacillus subtilis at 25 ug/ml incubated for 24 hrs by agar well diffusion method", "summary_of_the_method": "as §1"}, "[12]": {"system": "Bacillus subtilis", "experiment": "Antibacterial activity against Bacillus subtilis at 50 ug/ml incubated for 24 hrs by agar well diffusion method", "summary_of_the_method": "as §1"}, "[13]": {"system": "Escherichia coli", "experiment": "Antibacterial activity against Escherichia coli at 75 ug/ml incubated for 24 hrs by agar well diffusion method", "summary_of_the_method": "as §1"}, "[14]": {"system": "Escherichia coli", "experiment": "Antibacterial activity against Escherichia coli at 25 ug/ml incubated for 24 hrs by agar well diffusion method", "summary_of_the_method": "as §1"}, "[15]": {"system": "Klebsiella pneumoniae", "experiment": "Antibacterial activity against Klebsiella pneumoniae at 100 ug/ml incubated for 24 hrs by agar well diffusion method", "summary_of_the_method": "as §1"}, "[16]": {"system": "Klebsiella pneumoniae", "experiment": "Antibacterial activity against Klebsiella pneumoniae incubated for 24 hrs by microdilution method"}, "[17]": {"system": "Escherichia coli", "experiment": "Antibacterial activity against Escherichia coli at 100 ug/ml incubated for 24 hrs by agar well diffusion method", "summary_of_the_method": "as §1"}, "[18]": {"system": "Klebsiella pneumoniae", "experiment": "Antibacterial activity against Klebsiella pneumoniae at 25 ug/ml incubated for 24 hrs by agar well diffusion method", "summary_of_the_method": "as §1"}, "[19]": {"system": "Bacillus subtilis", "experiment": "Antibacterial activity against Bacillus subtilis incubated for 24 hrs by microdilution method"}, "[20]": {"system": "Klebsiella pneumoniae", "experiment": "Antibacterial activity against Klebsiella pneumoniae at 75 ug/ml incubated for 24 hrs by agar well diffusion method", "summary_of_the_method": "as §1"}}, "data": [{"sequence": "GENTAMICIN", "values": [{"measurement": "inhibition zone (IZ)", "setting": "[1]", "value": 17, "unit": "mm"}, {"measurement": "inhibition zone (IZ)", "setting": "[2]", "value": 32, "unit": "mm"}, {"measurement": "MIC", "setting": "[3]", "value": 26, "unit": "µg/mL"}, {"measurement": "inhibition zone (IZ)", "setting": "[4]", "value": 29, "unit": "mm"}, {"measurement": "inhibition zone (IZ)", "setting": "[5]", "value": 21, "unit": "mm"}, {"measurement": "inhibition zone (IZ)", "setting": "[6]", "value": 24, "unit": "mm"}, {"measurement": "inhibition zone (IZ)", "setting": "[7]", "value": 24, "unit": "mm"}, {"measurement": "MIC", "setting": "[8]", "value": 26, "unit": "µg/mL"}, {"measurement": "inhibition zone (IZ)", "setting": "[9]", "value": 33, "unit": "mm"}, {"measurement": "inhibition zone (IZ)", "setting": "[10]", "value": 28, "unit": "mm"}, {"measurement": "inhibition zone (IZ)", "setting": "[11]", "value": 21, "unit": "mm"}, {"measurement": "inhibition zone (IZ)", "setting": "[12]", "value": 24, "unit": "mm"}, {"measurement": "inhibition zone (IZ)", "setting": "[13]", "value": 29, "unit": "mm"}, {"measurement": "inhibition zone (IZ)", "setting": "[14]", "value": 18, "unit": "mm"}, {"measurement": "inhibition zone (IZ)", "setting": "[15]", "value": 34, "unit": "mm"}, {"measurement": "MIC", "setting": "[16]", "value": 26, "unit": "µg/mL"}, {"measurement": "inhibition zone (IZ)", "setting": "[17]", "value": 33, "unit": "mm"}, {"measurement": "inhibition zone (IZ)", "setting": "[18]", "value": 19, "unit": "mm"}, {"measurement": "MIC", "setting": "[19]", "value": 28, "unit": "µg/mL"}, {"measurement": "inhibition zone (IZ)", "setting": "[20]", "value": 29, "unit": "mm"}]}]}
